The values that follow come from ChEMBL document CHEMBL1136441, “The design and synthesis of novel orally active inhibitors of AP-1 and NF-kappaB mediated transcriptional activation. SAR of in vitro and in vivo studies” (Bioorg Med Chem Lett, 2003).

Molecules are shown by their SMILES.

As usually defined, the IC50 is the midpoint of a concentration-inhibition curve.

Assay [1] is described as follows: Inhibition of AP-1 and NF-kB mediated transcriptional activation in Jurkat T-cells. The settings on record: Homo sapiens. Type of assay: functional, cell-based. In a few lines:
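Jurkat T-cell luciferase reporter lines, stably transfected with either an NF-kB site (MHC promoter) fused to a minimal SV-40 promoter, or an AP-1 site (collagenase promoter). Cells at 1×10⁶/mL in medium with 10% serum-plus were plated 18 h ahead. Compound in 0.2% DMSO/H₂O was added for 0.5 h at 37 °C, then PMA plus PHA (1 ug/mL) for 5 h. Lysate luminescence was read; IC50 is 50% of control luciferase.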

For another assay, the system named is Caco-2. The experiment in a line: Caco-2 permeability coefficient value was determined. A general note: Caco-2 monolayers are a common model of the intestinal barrier.

Molecule `CC1=CC(=O)N(Nc2nc(C(F)(F)F)nc3cc(N4CCCCC4)ccc23)C1=O` gave an IC50 in assay [1] of 200 nM.

Molecule `CC1=CC(=O)N(Nc2nc(C(F)(F)F)nc3ccccc23)C1=O` registered a half-maximal inhibitory concentration (IC50) in assay [1] of 100 nM.

In the case of `CC1=CC(=O)N(Nc2nc(C(F)(F)F)nc3ccc(S(C)(=O)=O)cc23)C1=O`, it took 9000 nM to reach half-maximal inhibition in assay [1] (IC50).

`COc1ccc2nc(C(F)(F)F)nc(NN3C(=O)C=C(C)C3=O)c2c1`: the IC50 in assay [1] worked out at 30 nM.

`COc1ccc2c(NN3C(=O)C=C(C)C3=O)nc(-c3cccs3)nc2c1` came in with an IC50 in assay [1] of 20 nM.

`COc1cccc2c(NN3C(=O)C=C(C)C3=O)nc(-c3cccs3)nc12` showed an IC50 in assay [1] of 50 nM.

As for `CC1=CC(=O)N(Nc2nc(-c3cccs3)nc3ccccc23)C1=O`, the IC50 in assay [1] was 60 nM.

The molecule `COc1cc2nc(-c3cccs3)nc(NN3C(=O)C=C(C)C3=O)c2cc1OC` registered an IC50 in assay [1] of 50 nM.

Consider `CC1=CC(=O)N(Nc2nc(-c3cccs3)nc3ccc(Cl)cc23)C1=O`, for which the midpoint of inhibition in assay [1], the IC50, lay at 20 nM.

Regarding `CC1=CC(=O)N(Nc2nc(C(F)(F)F)nc3ccc(O)cc23)C1=O`, it took 100 nM to reach half-maximal inhibition in assay [1] (IC50).

For the molecule `CC1=CC(=O)N(Nc2nc(-c3cccs3)nc3cccc(F)c23)C1=O`, in assay [1], the IC50 turned out to be 50 nM. This IC50 lies about 2-fold lower than the previous one.

For the molecule `COc1cccc2nc(C(F)(F)F)nc(NN3C(=O)C=C(C)C3=O)c12`, the Pc in the assay with Caco-2 was 1.49 ×10⁻⁶ cm/s. In assay [1], the IC50 came out at 10 nM.

In turn, `CC1=CC(=O)N(Nc2nc(-c3cccs3)nc3cccc(C)c23)C1=O` showed an IC50 in assay [1] of 20 nM. In other words, the double-digit nanomolar range.

In assay [1], `CC1=CC(=O)N(Nc2nc(-c3cccs3)nc3cc(N4CCOCC4)ccc23)C1=O` had an IC50 of 200 nM.

In turn, `CSc1ccc2nc(C(F)(F)F)nc(NN3C(=O)C=C(C)C3=O)c2c1` showed an IC50 in assay [1] of 80 nM.

Take `CC1=CC(=O)N(Nc2nc(-c3ccccc3)nc3ccccc23)C1=O`: in assay [1], the IC50 turned out to be 100 nM.

As for `COc1cc2c(NN3C(=O)C=C(C)C3=O)nc(-c3cccs3)nc2c(OC)c1OC`, in assay [1], the IC50 was 40 nM. This IC50 is about 2.5-fold lower than that of the molecule before.

`CC1=CC(=O)N(Nc2nc(C(F)(F)F)nc3ccc([S+](C)[O-])cc23)C1=O` (stereo not drawn) returned an IC50 in assay [1] of 1000 nM.

In assay [1], `CC1=CC(=O)N(Nc2nc(C(F)(F)F)nc3cccc(C)c23)C1=O` came in with an IC50 of 400 nM.

On to `CC1=CC(=O)N(Nc2nc(-c3cccs3)nc3cc(N(C)C)ccc23)C1=O`, for which, in the assay with Caco-2, the Pc came to 1.41 ×10⁻⁶ cm/s. In assay [1], this molecule gave an IC50 of 40 nM.

In turn, `CC1=CC(=O)N(Nc2nc(C(F)(F)F)nc3cc(N(C)C)ccc23)C1=O` came in with a Pc in the assay on Caco-2 of 1.68 ×10⁻⁶ cm/s. For the same molecule, the midpoint of inhibition in assay [1], the IC50, lay at 20 nM.

Molecule `COc1ccc2nc(-c3cccs3)nc(NN3C(=O)C=C(C)C3=O)c2c1` registered a Pc in the assay with Caco-2 of 1.62 ×10⁻⁶ cm/s. Also, inhibition in assay [1] was half-maximal at 3 nM (IC50).

`COc1cccc2nc(-c3cccs3)nc(NN3C(=O)C=C(C)C3=O)c12` [AS-602868]: the Pc with Caco-2 turned out to be 14.1 ×10⁻⁶ cm/s. In assay [1], the midpoint of inhibition, the IC50, lay at 8 nM.
